Source: ChEMBL document CHEMBL1138839, “Antitumor Agents. 239. Isolation, structure elucidation, total synthesis, and anti-breast cancer activity of neo-tanshinlactone from Salvia miltiorrhiza” (2004)
Converted amounts (≈) assume the structure as drawn.

What was measured:
KB [1] = test: Dose required for reduction in cell growth of human nasopharyngeal carcinoma KB cell line; type: functional; settings: read-out: ED50 (the source's name)
SW-620 [2] = test: Percent inhibition of cell growth in human colon cancer SW620 cell line; type: functional
MDA-MB-231 [3] = test: Dose required for reduction in cell growth of human breast cancer MDA-MB-231 cell line; type: functional; settings: read-out: ED50 (the source's name)
Summary of the method: (§1)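 Freshly trypsinized cells in RPMI-1640 (25 mM HEPES, 0.25% sodium bicarbonate, 10% FBS, 100 μg/mL kanamycin) were seeded at 1500-7500 cells/well and dosed from DMSO-diluted stock. After 3 days they were fixed with cold 50% TCA, stained with 0.4% SRB, and read at 562 nm after dye solubilization. ED50 (50% growth reduction) is the mean of ≥3 independent determinations.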

LNCaP [4] = test: Dose required for reduction in cell growth of human AR-dependent prostate cancer LN-CaP cell line; type: functional; settings: read-out: ED50 (the source's name)
SK-BR-3 = test: Dose required for reduction in cell growth of estrogen negative human breast cancer SK-BR-3 cell line(ER-); type: functional; settings: read-out: ED50 (the source's name)
PC-3 = test: Dose required for reduction in cell growth of human prostate cancer PC-3 cell line; type: functional; settings: read-out: ED50 (the source's name)
MCF7 [5] = test: Dose required for reduction in cell growth of human breast cancer MCF-7 cell line; type: functional; settings: read-out: ED50 (the source's name); summary of the method: as §1
KB [6] = test: Percent inhibition of cell growth in human nasopharyngeal carcinoma KB cell line; type: functional
A-431 [7] = test: Effective concentration required for 50% reduction in cell growth of human skin cancer A431 cell line; type: functional; settings: read-out: ED50 (the source's name); summary of the method: as §1
MDA-MB-231 [8] = test: cells; type: functional; settings: Homo sapiens, MDA-MB-231, read-out: ED50
ZR-75-1 = test: Dose required for reduction in cell growth of estrogen positive human breast cancer ZR-75-1 cell line (ER+); type: functional; settings: read-out: ED50 (the source's name)
MCF7 [9] = test: Percent inhibition of cell growth in human breast cancer MCF-7 cell line; type: functional
KB [10] = test: Dose required for reduction in cell growth of vincristine-resistant human nasopharyngeal carcinoma KB cell line; type: functional; settings: read-out: ED50 (the source's name)
KB [11] = test: Percent inhibition of cell growth in vincristine-resistant human nasopharyngeal carcinoma KB cell line; type: functional
cells = type: functional; settings: Homo sapiens; read-out: ED50 (the source's name)
MDA-MB-231 [12] = test: Percent inhibition of cell growth in human breast cancer MDA-MB-231 cell line; type: functional
A549 [13] = test: Percent inhibition of cell growth in human lung cancer A549 cell line; type: functional
MCF7 [14] = test: Dose required for reduction in cell growth of estrogen positive human breast cancer MCF-7 cell line (ER+); type: functional; settings: read-out: ED50 (the source's name)
A549 [15] = test: Dose required for reduction in human lung cancer A549 cell proliferation; type: functional; settings: read-out: ED50 (the source's name); summary of the method: as §1
LNCaP [16] = test: Percent inhibition of cell growth in human AR-dependent prostate cancer LN-CaP cell line; value ranges from 28-36; type: functional
A-431 [17] = test: Percent inhibition of human skin cancer A431 cell proliferation; type: functional
SW-620 [18] = test: Dose required for reduction in cell growth of human colon cancer SW620 cell line; type: functional; settings: read-out: ED50 (the source's name)
A-431 [19] = test: Effective dose for reduction in cell growth of human skin cancer A431 cell line; settings: A-431, read-out: ED50

Row | SMILES | EC50 (KB [1]) [µg/mL] | EC50 (MDA-MB-231 [3]) [µg/mL] | EC50 (LNCaP [4]) [µg/mL] | EC50 (SK-BR-3) [µg/mL] | EC50 (PC-3) [µg/mL] | EC50 (MCF7 [5]) [µg/mL] | EC50 (MDA-MB-231 [8]) [µg/mL] | EC50 (ZR-75-1) [µg/mL] | EC50 (KB [10]) [µg/mL] | EC50 (cells) [µg/mL] | EC50 (MCF7 [14]) [µg/mL] | EC50 (SW-620 [18]) [µg/mL] | also measured
1 | Cc1cccc2c1ccc1c3occ(C)c3c(=O)oc21 | > 10 | > 20 | > 10 | 0.2 (≈ 0.757 µM) | 10 (≈ 37.8 µM) | < 2.5 | > 10 | 0.3 (≈ 1.14 µM) | > 10 | 16 (≈ 60.5 µM) | 0.6 (≈ 2.27 µM) | > 10 | Inhibition (SW-620 [2]): 22%; Inhibition (KB [6]): 18%; EC50 (A-431 [7]): > 10 µg/mL; Inhibition (MCF7 [9]): 57%; Inhibition (KB [11]): 9%; Inhibition (MDA-MB-231 [12]): 17%; Inhibition (A549 [13]): 10%; EC50 (A549 [15]): > 20 µg/mL; Inhibition (LNCaP [16]): 36%; Inhibition (A-431 [17]): 35%
2 | C[C@H]1COC2=C1C(=O)C(=O)c1c2ccc2c1CCCC2(C)C [CRYPTOTANSHINONE] |  | 0.16 (≈ 0.54 µM) |  |  |  | 0.41 (≈ 1.38 µM) |  |  |  |  |  |  | 
3 | CC/C(=C(\c1ccccc1)c1ccc(OCCN(C)C)cc1)c1ccccc1.O=C(O)CC(O)(CC(=O)O)C(=O)O [TAMOXIFEN CITRATE] | 9 |  | 6 | 5 | 10 |  | > 8 | 5 | 9 | 9 | 5 | 4 | EC50 (A-431 [19]): 7 µg/mL
4 | Cc1coc2c1C(=O)C(=O)c1c-2ccc2c1CCCC2(C)C [TANSHINONE IIA] |  | 0.7 (≈ 2.38 µM) |  |  |  | 0.38 (≈ 1.29 µM) |  |  |  |  |  |  | 
5 | Cc1coc2c1C(=O)C(=O)c1c-2ccc2c(C)cccc12 [TANSHINONE I] |  | 0.75 (≈ 2.71 µM) |  |  |  | 0.82 (≈ 2.97 µM) |  |  |  |  |  |  | 
